Test results as given in ChEMBL document CHEMBL4190227, “Syntheses, toxicities and anti-inflammation of H2S-donors based on non-steroidal anti-inflammatory drugs” (Eur J Med Chem, 2017).
Activity calls are given as the source filed them. No cut-off for these calls is given here.

Key:
[1] = Drug degradation in phosphate buffer assessed as H2S release by measuring test compound half life at 40 uM measured every 5 mins in presence of TECP by UV-Vis spectrometry; type: physicochemical
In short: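 Sulfide release at 37.5 °C: donor (40 mM THF stock) added to pH 7.4 phosphate buffer with 1.0 mM TECP; aliquots taken every 5 min into methylene blue cocktail (zinc acetate, N,N-dimethyl-1,4-phenylenediamine, FeCl3 in HCl), A670 read 15 min later; H2S from Na2S calibration curve; concentration vs time curve; four independent experiments.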

[2] = Toxicity in AB zebrafish embryo assessed as percentage of embryos alive at 5 to 10 uM measured at 120 hrs post fertilization by dissecting light microscopic analysis relative to DMF; type: organism-based, Danio rerio; settings: read-out: Activity
In short: (§1)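 Wild-type AB zebrafish embryos, collected within 1 h of lights-on and washed in E3 medium, were exposed one embryo per well in 200 μL test solution, with plates sealed against evaporation. There were 100 embryos per group, split into three replicate groups. Mortality was recorded at 24–168 hpf. DMF vehicle (1:1000) served as control. Results are mean ± SD of three replicates.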

[3] = species on record: Danio rerio; assay: Toxicity in AB zebrafish embryo assessed as embryonic spontaneous movement frequencies per minute at 1 to 20 uM measured at 24 hrs post fertilization by stereoscopic dissecting light microscopic analysis (reference value: 15 /min); type: organism-based; settings: in vivo
In short: (§2)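 AB embryos exposed from 4 to 24 hpf to compound (0.5–20 μM) or DMF vehicle (1:1000); ten embryos per group chosen randomly; spontaneous movement recorded under stereoscopic dissecting microscope, frequency per min counted at 24 hpf; three independent experiments, mean ± SD.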

[4] = species on record: Danio rerio; assay: Toxicity in AB zebrafish embryo assessed as increase in embryo malformation measured at 96 hrs post fertilization by stereoscopic dissecting light microscopic analysis; type: organism-based; settings: in vivo
In short: (§3)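 AB embryos exposed from 4 hpf through 96 hpf to compound or DMF vehicle (1:1000); malformations scored at 96 hpf under stereoscopic dissecting microscope; 100 embryos per group in three replicates; three independent experiments, mean ± SD.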

[5] = species on record: Danio rerio; assay: Toxicity in AB zebrafish embryo assessed as rate of embryo malformation at 20 uM measured at 96 hrs post fertilization by stereoscopic dissecting light microscopic analysis relative to DMF; type: organism-based; settings: in vivo; in short: as §3
[6] = tested on: Danio rerio; assay: Toxicity in AB zebrafish embryo assessed as pericardial edema at 0.5 uM measured at 96 hrs post fertilization by stereoscopic dissecting light microscopic analysis; type: organism-based; settings: in vivo; in short: as §3
[7] = species on record: Danio rerio; assay: Toxicity in AB zebrafish embryo assessed as vitelline cyst at 0.5 uM measured at 96 hrs post fertilization by stereoscopic dissecting light microscopic analysis; type: organism-based; settings: in vivo; in short: as §3
[8] = species on record: Danio rerio; assay: Toxicity in AB zebrafish embryo assessed as bent spine at 0.5 uM measured at 96 hrs post fertilization by stereoscopic dissecting light microscopic analysis; type: organism-based; settings: in vivo; in short: as §3
[9] = (§4) Cytotoxicity against mouse RAW264.7 cells assessed as cell viability at 10 to 100 uM treated for 24 hrs post LPS induction by MTT assay; type: cell-based; settings: RAW264.7 cells, read-out: Activity
In short: (§5)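 Macrophages in high-glucose DMEM + 10% heat-inactivated FBS, 2 mM glutamine, 37 °C, 5% CO2; exposed 24 h to 10, 50, 100 μM with or without LPS 1 μg/mL; MTT added 4 h, formazan dissolved in DMSO, A570, expressed as % of control; four independent experiments.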

[10] = tested on: RAW264.7; assay: Inhibition of LPS-induced COX2 expression in mouse RAW264.7 cells at 10 to 100 uM incubated for 24 hrs post LPS induction by ELISA; type: functional, cell-based
In short: (§6)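 LPS (1 μg/mL) for 4 h, then compound at 10, 50, 100 μM for 24 h; cells lysed in RIPA, spun 12,000×g 10 min, protein normalised by BCA to 0.1 mg/mL; target (TNF-α, HO-1, IL-10 or COX-2) quantified by sandwich ELISA kit with mouse-specific polyclonal antibodies; four independent experiments.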

[11] = (§7) Cytotoxicity against mouse RAW264.7 cells assessed as cell viability at 10 to 100 uM treated for 24 hrs in absence of LPS by MTT assay; type: cell-based; settings: RAW264.7 cells, read-out: Activity; in short: as §5
[12] = Drug degradation in phosphate buffer assessed as H2S release by measuring test compound half life at 40 uM measured every 5 mins in presence of L-cysteine by UV-Vis spectrometry; type: physicochemical
In short: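 Sulfide release at 37.5 °C: donor (40 mM THF stock) added to pH 7.4 phosphate buffer with 1.0 mM L-cysteine; aliquots taken every 5 min into zinc acetate/N,N-dimethyl-1,4-phenylenediamine/FeCl3 in HCl, A670 read 15 min later; H2S quantified against Na2S standard curve (5–150 μM); release curve plotted vs time; four independent experiments.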

[13] = Toxicity in AB zebrafish embryo assessed as percentage of embryos alive at 10 uM measured at 120 hrs post fertilization by dissecting light microscopic analysis relative to DMF; type: organism-based, Danio rerio; settings: read-out: Activity; in short: as §1
[14] = species on record: Danio rerio; assay: Toxicity in AB zebrafish embryo assessed as reduction in embryonic spontaneous movement frequencies per minute up to 1 uM measured at 24 hrs post fertilization by stereoscopic dissecting light microscopic analysis; type: organism-based; settings: in vivo; in short: as §2
[15] = species on record: Danio rerio; assay: Toxicity in AB zebrafish embryo assessed as embryonic spontaneous movement frequencies per minute at 5 uM measured at 24 hrs post fertilization by stereoscopic dissecting light microscopic analysis (reference value: 15.9 /min); type: organism-based; settings: in vivo; in short: as §2
[16] = species on record: Danio rerio; assay: Toxicity in AB zebrafish embryo assessed as embryonic spontaneous movement frequencies per minute at 10 uM measured at 24 hrs post fertilization by stereoscopic dissecting light microscopic analysis (reference value: 15.9 /min); type: organism-based; settings: in vivo; in short: as §2
[17] = species on record: Danio rerio; assay: Toxicity in AB zebrafish embryo assessed as embryonic spontaneous movement frequencies per minute at 20 uM measured at 24 hrs post fertilization by stereoscopic dissecting light microscopic analysis (reference value: 15.9 /min); type: organism-based; settings: in vivo; in short: as §2
[18] = tested on: RAW264.7; assay: as §4; type: cell-based; settings: raw264.7, 24 h, 100 µM; in short: as §5
[19] = tested on: RAW264.7; assay: Antiinflammatory activity in mouse RAW264.7 cells assessed as LPS-induced TNFalpha levels at 100 uM incubated for 24 hrs post LPS induction by ELISA relative to control; type: functional; in short: as §6
[20] = tested on: RAW264.7; assay: Antiinflammatory activity in mouse RAW264.7 cells assessed as increase in LPS-induced IL10 levels at 100 uM incubated for 24 hrs post LPS induction by ELISA relative to control; type: functional; in short: as §6
[21] = tested on: RAW264.7; assay: Antiinflammatory activity in mouse RAW264.7 cells assessed as increase in IL10 levels at 100 uM measured after 24 hrs in absence of LPS by ELISA relative to control; type: functional
In short: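 Macrophages exposed 24 h to 10, 50, 100 μM without LPS; lysates (RIPA, 12,000×g spin) normalised by BCA to 0.1 mg/mL protein; IL-10 measured by mouse-specific sandwich ELISA kit; four independent experiments, mean ± SD.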

[22] = tested on: RAW264.7; assay: as §7; type: cell-based; settings: raw264.7, 24 h, 100 µM; in short: as §5

CC(C)Cc1ccc(C(C)C(=O)Oc2ccc(C(N)=S)cc2)cc1 (stereo not drawn)
half-life at 40 µM [1]: 20.1 min | survival at 120 h, up to 10 µM [2]: 60% | Activity [3]: 11 min⁻¹ | Activity [4]: Dose-dependent effect | Activity [5]: 5% | Activity [6]: Toxic | Activity [7]: Toxic | Activity [8]: Toxic | viability at 24 h, up to 100 µM [9]: 70 to 110% | inhibition [10]: Active | viability at 24 h, up to 100 µM [11]: 70 to 110%

CC(=O)Nc1ccc(OC(=O)CCCCC2CCSS2)cc1 (stereo not drawn)
half-life at 40 µM [12]: 14.1 min | survival at 120 h, 10 µM [13]: 51% | Activity [14]: Non-Toxic | Activity [15]: 14.1 min⁻¹ | Activity [16]: 13.5 min⁻¹ | Activity [17]: 12.2 min⁻¹ | Activity [18]: Non-Toxic | Activity [19]: 50% | fold change (FC) [20]: 3 | fold change (FC) [21]: 3 | inhibition [10]: Active | Activity [22]: Non-Toxic
